Measured values as given in ChEMBL document CHEMBL4406803, “A- and D-Ring Structural Modifications of an Androsterone Derivative Inhibiting 17β-Hydroxysteroid Dehydrogenase Type 3: Chemical Synthesis and Structure-Activity Relationships” (J Med Chem, 2019).

Columns and labels:
LAPC4 [1] = experiment: Androgenic activity in human LAPC4 cells expressing androgen receptor assessed as effect on cell proliferation at 1 uM supplemented with fresh medium containing compounds every 3 days for 7 days by MTS assay (reference value: 100%); assay type: ADME, cell-based; conditions: lapc4, 168 h
Procedure, shortened: (§1)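 Androgen-dependent LAPC-4 cells were seeded at 5,000 per well in IMDM with 5% dextran-coated charcoal-treated FBS and pre-incubated 24 h at 37 °C, 5% CO2. Compounds were added from DMSO stock at 0.1, 0.5 and 1.0 µM, with 0.05% DMSO in controls. Incubation lasted 7 days, with a medium change at day 3. Growth was read by MTS (4 h, 490 nm) as % of untreated control (100%), in triplicate.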

[2] = biological target: T1, 17-beta-hydroxysteroid dehydrogenase type 3 (Homo sapiens) (UniProt P37058); experiment: Inhibition of 17beta-HSD3 (unknown origin) expressed in human LNCAP cells assessed as reduction in [14C]-testosterone formation from [14C]-4-androstene-3,17-dione at 0.5 uM measured after 1 hr relative to control; assay type: cell-based
T1 sequence (whole entry): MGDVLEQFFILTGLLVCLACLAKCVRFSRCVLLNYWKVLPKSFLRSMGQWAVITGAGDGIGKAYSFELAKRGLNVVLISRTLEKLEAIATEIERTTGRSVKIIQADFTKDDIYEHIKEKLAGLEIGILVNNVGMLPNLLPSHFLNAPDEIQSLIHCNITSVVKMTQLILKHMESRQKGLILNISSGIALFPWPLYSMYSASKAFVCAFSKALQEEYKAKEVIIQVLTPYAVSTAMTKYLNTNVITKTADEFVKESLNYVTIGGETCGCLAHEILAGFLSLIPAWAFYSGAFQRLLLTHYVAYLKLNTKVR
Procedure, shortened: (§2)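 LNCaP cells stably transfected with 17β-HSD3 were plated at 10,000 per well in hygromycin-free medium and grown 2 days. They were then given 15 nM [14C]-4-androstenedione plus inhibitor at 0.1, 0.5 or 1.0 µM (0.05% DMSO final) for 1 h. Steroids were ether-extracted, separated by TLC and quantified by radioimaging. Results are % inhibition of conversion to T.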

[3] = biological target: T1, 17-beta-hydroxysteroid dehydrogenase type 3 (Homo sapiens); experiment: Inhibition of 17beta-HSD3 (unknown origin) expressed in human LNCAP cells assessed as reduction in [14C]-testosterone formation from [14C]-4-androstene-3,17-dione at 1 uM measured after 1 hr relative to control; assay type: cell-based; procedure, shortened: as §2
LAPC4 [4] = experiment: Androgenic activity in human LAPC4 cells expressing androgen receptor assessed as effect on cell proliferation at 0.1 uM supplemented with fresh medium containing compounds every 3 days for 7 days by MTS assay (reference value: 100%); assay type: ADME, cell-based; conditions: lapc4, 168 h; procedure, shortened: as §1
LAPC4 [5] = experiment: Androgenic activity in human LAPC4 cells expressing androgen receptor assessed as effect on cell proliferation at 0.5 uM supplemented with fresh medium containing compounds every 3 days for 7 days by MTS assay (reference value: 100%); assay type: ADME, cell-based; conditions: lapc4, 168 h; procedure, shortened: as §1
[6] = biological target: T1, 17-beta-hydroxysteroid dehydrogenase type 3 (Homo sapiens); experiment: Inhibition of 17beta-HSD3 (unknown origin) expressed in human LNCAP cells assessed as reduction in [14C]-testosterone formation from [14C]-4-androstene-3,17-dione at 0.1 uM measured after 1 hr relative to control; assay type: cell-based; procedure, shortened: as §2
[7] = biological target: T2, 17-beta-hydroxysteroid dehydrogenase type 3 (Homo sapiens, UniProt P37058); experiment: Inhibition of 17beta-HSD3 (unknown origin) expressed in human LNCAP cells assessed as reduction in [14C]-testosterone formation from [14C]-4-androstene-3,17-dione measured after 1 hr; assay type: cell-based
T2 sequence (P37058 whole entry): T1 sequence (whole entry)
Procedure, shortened: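 Transfected LNCaP[17β-HSD3] cells were incubated 1 h with 15 nM [14C]-4-androstenedione and inhibitor at seven concentrations (0.001–5.0 µM; 0.05% DMSO). [14C]-T formation was measured by TLC and radioimaging. IC50 was obtained by curve fitting, averaging two independent experiments in triplicate.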

inhibition [2] [%] | inhibition [3] [%] | inhibition [6] [%] | IC50 [7] [µM] | Structure (SMILES) | Activity (LAPC4 [1]) [%] | Activity (LAPC4 [4]) [%] | Activity (LAPC4 [5]) [%]
48 | 55 | 20 |  | CC1CN(S(=O)(=O)c2ccccc2C(F)(F)F)C(C)CN1C[C@@]1(O)CC[C@@]2(C)[C@@H](CC[C@@H]3[C@@H]2CC[C@]2(C)[C@@H](O)[C@H](O)C[C@@H]32)C1 (stereo partly specified) | 43.8 | 90.8 | 54.1
18 | 30 | 10 |  | CO[C@H]1CC[C@H]2[C@@H]3CC[C@H]4C[C@@](O)(CN5CC(C)N(S(=O)(=O)c6ccccc6C(F)(F)F)CC5C)CC[C@]4(C)[C@H]3CC[C@]12C (stereo partly specified) |  |  | 
78 | 94 | 38 | 0.19 | CC1CN(S(=O)(=O)c2ccccc2C(F)(F)F)C(C)CN1C[C@@]1(O)CC[C@@]2(C)[C@@H](CC[C@@H]3[C@@H]2CC[C@]2(C)[C@@H](O)CC[C@@H]32)C1 (stereo partly specified) | 31.3 | 116.4 | 88.1
10 | 20 | 5 |  | CC1CN(S(=O)(=O)c2ccccc2C(F)(F)F)C(C)CN1C[C@@]1(O)CC[C@@]2(C)[C@@H](CC[C@@H]3[C@@H]2CC[C@@]2(C)[C@H]3CC[C@@]23CO3)C1 (stereo partly specified) | 49.3 | 92.6 | 61.2
58 | 70 | 12 |  | CC1CN(S(=O)(=O)c2ccccc2C(F)(F)F)C(C)CN1C[C@@]1(O)CC[C@@]2(C)[C@@H](CC[C@@H]3[C@@H]2CC[C@]2(C)[C@@H](O)[C@H](F)C[C@@H]32)C1 (stereo partly specified) | 142.4 | 153.6 | 149.7
60 | 80 | 0 |  | CC1CN(S(=O)(=O)c2ccccc2C(F)(F)F)C(C)CN1C[C@@]1(O)CC[C@@]2(C)[C@@H](CC[C@@H]3[C@@H]2CC[C@]2(C)C(=O)[C@H](O)C[C@@H]32)C1 (stereo partly specified) | 69.3 | 114 | 83.1
80 | 90 | 30 | 0.25 | CC1CN(S(=O)(=O)c2ccccc2C(F)(F)F)C(C)CN1CC(F)c1ccc2c(c1)CC[C@@H]1[C@@H]2CC[C@]2(C)C(=O)CC[C@@H]12 (mixture of isomers) |  |  | 
30 | 40 | 5 |  | C#C[C@]1(O)CC[C@H]2[C@@H]3CC[C@H]4C[C@@](O)(CN5CC(C)N(S(=O)(=O)c6ccccc6C(F)(F)F)CC5C)CC[C@]4(C)[C@H]3CC[C@@]21C (stereo partly specified) | 81.2 | 130.9 | 95.8
 |  |  | 0.14 | CC1CN(S(=O)(=O)c2ccccc2C(F)(F)F)C(C)CN1CC(O)c1ccc2c(c1)CC[C@@H]1[C@@H]2CC[C@]2(C)C(=O)CC[C@@H]12 (single isomer, unassigned; diastereomer A) [listing 1 of 2 here] | 81.9 | 115 | 94.9
95 | 98 | 50 |  | CC1CN(S(=O)(=O)c2ccccc2C(F)(F)F)C(C)CN1CC(O)c1ccc2c(c1)CC[C@@H]1[C@@H]2CC[C@]2(C)C(=O)CC[C@@H]12 (single isomer, unassigned; diastereomer A) [listing 2 of 2 here] |  |  | 
